# proCasp7 act: counter-screen: procaspase-7 (human) activation; P55210; recombinant procaspase-7, Ac-DEVD-pNA absorbance 405 nm; D23A/D198A/D206A triple mutant, cannot self-cleave; scale: DMSO 0, 5 µM enzyme 100; activation, % at 8.5 µM; 0.093% of 330,000 active;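 active means percent activation above the screen-wide mean plus 3 SD, cut at about 25% in these data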
# Target sequence (P55210 whole entry D23A/D198A/D206A): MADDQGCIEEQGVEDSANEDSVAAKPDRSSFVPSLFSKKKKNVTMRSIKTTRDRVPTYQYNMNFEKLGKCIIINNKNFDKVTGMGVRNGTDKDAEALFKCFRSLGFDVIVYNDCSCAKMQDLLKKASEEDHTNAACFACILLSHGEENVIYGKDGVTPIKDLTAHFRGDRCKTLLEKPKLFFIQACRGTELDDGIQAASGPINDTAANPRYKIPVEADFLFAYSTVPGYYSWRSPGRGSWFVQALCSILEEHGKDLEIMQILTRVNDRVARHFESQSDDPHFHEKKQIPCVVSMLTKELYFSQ
#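 Detection: p-Nitroaniline absorbance at 405 nm, read at 0 and 120 min; system: Uncleavable procaspase-7 mutant enzyme; evaluation: % activation from two-timepoint absorbance difference, scaled to controls; times: 1 h enzyme–compound preincubation and 2 h substrate reaction, both 25 °C; buffer or medium: Zinc-free HEPES pH 7.4 with 300 mM NaCl, 0.01% Triton X-100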
# proCasp3 act: procaspase-3 (human) activation; 0.11% of 330,000 active; AID 463141; activation, % at 8.5 µM; recombinant procaspase-3 D3A, Ac-DEVD-pNA absorbance 405 nm; P42574;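 active means activation above the mean of all tested compounds plus 3 SD, cut at about 21% in these data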
# Target sequence (P42574 whole entry D9A/D28A/D175A): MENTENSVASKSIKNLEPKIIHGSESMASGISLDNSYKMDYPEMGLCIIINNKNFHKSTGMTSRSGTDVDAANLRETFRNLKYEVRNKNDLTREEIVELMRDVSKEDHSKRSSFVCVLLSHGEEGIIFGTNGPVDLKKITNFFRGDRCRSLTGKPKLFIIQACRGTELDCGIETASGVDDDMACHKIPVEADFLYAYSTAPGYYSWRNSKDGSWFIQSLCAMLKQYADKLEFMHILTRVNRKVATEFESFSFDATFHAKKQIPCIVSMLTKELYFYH
#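 Test system: Procaspase-3 D3A mutant, all three cleavage aspartates alanine | Dosing: Single dose, 8.5 µM nominal compound, 0.8% DMSO | Schedule: 1 h preincubation, 2 h reaction | Technique: 405 nm absorbance of p-nitroaniline, reads at 0 and 120 min | Repeats: One well per compound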
# PolyA inhibitor: yeast polyadenylation inhibition | S. cerevisiae SKY197-pL101 polyadenylation reporter, beta-gal luminescence; efflux-impaired pdr1/pdr3 knockout yeast; score 100 = 6 SD above DMSO | activity score, % at 12 µM | 0.02% of 300,000 active | AID 1875;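 active means lowest replicate activity score at least 50, where 100 means six control SD above control mean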;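 further: yeast exposed to compound for 9 h at 30 °C; higher score means more reporter readthrough which indicates perturbed polyadenylation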
# AHR activator: activates the human aryl hydrocarbon receptor; P35869; activation, % at 5 µM; 2.5% of 320,000 active; AHR-responsive luciferase reporter cells, luminescence; AID 2796; in the data active means activation above about 47%
# A number is an active result; i = inactive; ? = inconclusive; nt = not tested or not shown. Rows were chosen to be rich in hits. Some 2.6% of all compounds tested hit in one or more screens of this group.
SMILES,proCasp7 act,proCasp3 act,PolyA inhibitor,AHR activator
O=C(COc1ccc2c(c1)OCO2)NC12CC3CC(CC(C3)C1)C2,i,i,i,55
COc1ccc(-c2nc(SCC(=O)NC3CCCC3)c(-c3ccc(OC)cc3)[nH]2)cc1,i,i,?,49
COc1cc(SC)ccc1C(=O)Nc1ccccc1,i,i,i,i
CCn1c(=O)cc(OCC(=O)N2CCN(c3ccc(F)cc3)CC2)c2ccccc21,i,i,i,54.0
CCOC(=O)c1ccc(NS(=O)(=O)c2ccc3oc(=O)[nH]c3c2)cc1,i,i,i,i
c1cc(-c2n[nH]c(-c3ccncc3)n2)ccn1,i,i,i,i
CN(C(=O)C1CCC(=O)N(CCc2ccc(Cl)cc2)C1)C1CCOCC1 (stereo not drawn),i,i,i,i
CCOc1ccccc1NC(=O)c1cccc(NC(=O)C2CCCC2)c1,i,i,i,59.9
CC(O)[C@H]1CNCCN1CCc1cccc(F)c1 (stereo partly drawn),i,i,i,i
CCOC(=O)c1c(NC(=O)C2=COCCO2)sc2c1CCN(C(=O)OC)C2,i,i,i,i
COc1ccccc1N1CCN(S(=O)(=O)c2cn(C)c(=O)n(C)c2=O)CC1,i,i,i,65
COc1cc2ncnc(NCc3ccc4c(c3)OCO4)c2cc1OC,i,i,i,63
CCOC(=O)C1(C)NC(c2cc(OC)c(OC)c(OC)c2)C2C(=O)N(CC)C(=O)C21 (stereo not drawn),i,i,i,71
O=C(NNC(=S)NC1CC2C=CC1C2)c1cccnc1 (stereo not drawn),i,i,66,i
Cc1cc(C)nc(Nc2ccccc2Cl)n1,i,i,i,i
CCOC(=O)CN1C(=O)NC2(CCCc3ccccc32)C1=O (stereo not drawn),i,i,i,i
O=C(Nc1ccccn1)C1COc2ccccc2O1 (stereo not drawn),i,i,i,i
COc1cc(OC)c(-n2cc(-c3ccc(OC)c(OC)c3)[nH]c2=S)cc1Cl,nt,nt,i,nt
CC1(c2cccc(Br)c2)NC(=O)N(CC(=O)Nc2ccc3c(c2)OCO3)C1=O (stereo not drawn),i,i,nt,i
c1ccc(-c2ccc(-n3ccnc3)cc2)cc1,i,i,i,i
O=C1N=c2ccccc2=C1c1[nH]c(=S)[nH]c1O,i,i,i,61.4
CC(/C=C/C(=O)c1ccc(C)cc1)=C\c1ccccc1,i,i,i,64
CCOC(=O)c1cc(S(=O)(=O)Nc2ccc(F)cc2F)cn1C,i,i,i,i
O=C(c1ccc2c(=O)n3c(nc2c1)CCCCC3)N1CCN(c2ccc([N+](=O)[O-])cc2)CC1,i,i,i,i
COCCn1c(SCC(=O)Nc2cccc(F)c2)nc2c([nH]c3ccccc32)c1=O,i,i,i,65
SMILES,proCasp7 act,proCasp3 act,PolyA inhibitor,AHR activator
COc1ccc(NC(=O)C(=O)NCc2ccncc2)c(OC)c1,i,i,i,i
CN1C(=S)SC(N(O)C(=O)Nc2cccc3ccccc23)C1(C)C (stereo not drawn),i,i,i,75.1
Cc1ccc(/C=N/Nc2ccc3ccccc3n2)o1,i,i,nt,i
CCOc1ncccc1C(=O)Nc1ccccc1F,i,i,i,i
Cc1ccc(C)c2c1N(Cc1ccccc1)C(=O)C21OCCO1,i,i,i,i
O=C(Nc1cccc(-c2cn3cccnc3n2)c1)c1ccco1,i,i,i,i
CCOc1ccc(C(=O)NC2=NCCS2)cc1,i,i,i,i
COc1cccc(/C=N/NC(N)=S)c1OCc1ccccc1Cl,i,i,i,50.0
Cc1ncsc1CCSc1nc2ccccc2c(=O)n1C,i,i,i,96.0
CCOc1ccc(S(=O)(=O)NCCC(=O)NCCc2ccc(C(C)C)cc2)cc1,i,i,i,i
COc1ccc(N2C(=O)C3CCCN3C2=S)cc1 (stereo not drawn),i,i,i,i
COc1ccccc1OCCn1cc(/C=N/NC(=O)c2ccncc2)c2ccccc21,i,i,i,i
O=C(Nc1cccc(-c2cn3c(n2)SCC3)c1)c1ccc2c(c1)OCO2,i,i,i,50
NS(=O)(=O)c1ccc2nc(-c3ccccc3)c(-c3ccccc3)nc2c1,i,i,i,i
Cc1cc([N+](=O)[O-])nn1Cc1noc(C(=O)NCCc2ccccn2)n1,i,i,i,i
Cc1cccc(C)c1NC(=O)Cn1cc(C=O)c2ccccc21,nt,nt,i,nt
Cc1sc2nc(SCC(=O)N3CCCCC3)[nH]c(=O)c2c1C,i,i,i,i
COc1cc(NC(=O)COc2ccc(Cl)cc2)ccc1-c1cc2ccccc2oc1=O,i,i,i,55.2
COc1cc2cnc(-c3ccsc3)cc2cc1OC,i,i,nt,49
CC(=O)Nc1ccc(NC(=O)CSc2nc3c([nH]c4ccccc43)c(=O)n2-c2ccccc2F)cc1,i,i,i,58
Cc1ccc2nc(N(CCN(C)C)C(=O)/C=C/c3cccs3)sc2c1,i,i,i,48
COc1ccc(-n2c(Cc3cccn3C)nnc2SCC(=O)NCc2ccco2)cc1,i,i,i,66
COc1ccc(CNc2ncnc3cc(OC)c(OC)cc23)cc1OC,i,i,i,i
C=CCN(C(=O)c1oc2c(Cl)cc(C)cc2c1C)C1CCS(=O)(=O)C1 (stereo not drawn),i,i,i,i
CCn1c(=O)cc(OCC(=O)Nc2ccccc2C#N)c2ccccc21,i,i,i,72.5
SMILES,proCasp7 act,proCasp3 act,PolyA inhibitor,AHR activator
Oc1ccc(N=Nc2ccc3c(c2)OCCO3)c(O)c1,i,i,i,i
CC1Oc2ccccc2OC1C(=O)Nc1ccccn1 (stereo not drawn),i,i,i,68
CC1CCC(NC(=O)CNC(=O)Cc2cccc3ccccc23)CC1 (stereo not drawn),i,i,i,i
O=C(Nc1ccc2c(c1)oc1ccc(S(=O)(=O)N3CCCC3)cc12)C1CC1,i,i,i,i
Oc1ccc(/C=N/n2c3ccccc3c3ccccc32)cc1,i,i,i,55
O=C(NCc1nnnn1-c1ccc(F)c(F)c1)c1ccc(S(=O)(=O)N2CCOCC2)cc1,i,i,i,i
CCOc1ccc(NCc2nnc(SCc3ccc(Cl)cc3)n2-c2ccccc2)cc1,i,i,i,i
Cc1ccccc1/C=C\c1nc2ccccc2c(=O)[nH]1,i,i,i,i
COc1ccccc1-c1nc2c3ccccc3nc(=S)n2[nH]1,i,i,i,67.6
CC1CCCC(C)N1C(=O)COC(=O)CCC1CCCC1 (stereo not drawn),i,i,i,i
COc1ccc(-c2sc3ccc(N4CCOCC4)cc3c2C#CCCO)cc1,i,i,nt,97.5
COc1ccc(-n2c(Cc3cccn3C)nnc2SCC(=O)NCc2ccc(F)cc2)cc1,i,i,i,i
COc1ccccc1OCCn1cc(/C=N/NC(N)=S)c2ccccc21,i,i,i,69.5
O=C(N/N=C/C=C/c1ccccc1[N+](=O)[O-])c1cccnc1,i,i,i,72
CCn1c2ccccc2c2cc(NC(=O)COC(=O)c3cccc(S(=O)(=O)NC)c3)ccc21,i,i,i,100.1
Cc1ccc2nc(SCC(=O)NCC3CCCO3)c(C#N)cc2c1 (stereo not drawn),i,i,i,i

# Screens deposited in PubChem BioAssay by several laboratories.
